Experimental data taken from the EternaBench riboswitch data.

System: MS2 coat protein
Assay: apparent Kd, MS2 coat protein; higher = weaker binding; RNA-MaP array; FMN 200 µM where present
Outline: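 The apparent Kd comes from binding curves fitted cluster by cluster, filtered, and summarised as a median. Those curves followed SNAP-549-labelled MS2 coat protein from 0.7 or 1.5 nM, doubling to 3 µM, on Illumina sequencing-chip clusters where stalled E. coli RNA polymerase had transcribed the designs, without and then with constant ligand. The buffer was 100 mM Tris-HCl pH 7.5, 80 mM KCl, 4 mM MgCl2, BSA, DTT, yeast tRNA and Tween-20, and green signal was normalised to red-channel RNA signal and control-cluster median Fmax.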

[1] = designed as: ON switch for flavin mononucleotide, no ligand
[2] = ligand present: flavin mononucleotide, designed as: ON switch for flavin mononucleotide
[3] = designed as: OFF switch for flavin mononucleotide, no ligand
[4] = ligand present: flavin mononucleotide, designed as: OFF switch for flavin mononucleotide

| Sequence | apparent Kd [1] [nM] | apparent Kd [2] [nM] | apparent Kd [3] [nM] | apparent Kd [4] [nM] |
| --- | --- | --- | --- | --- |
| GUAGCAUUCCGAGGAUAUUCAGGGCGUGGAUAUACAUGAGGAUCACCCAUGUGGCGGAAGCCUAGGGAGAAGGCGGGCUGCUUC | 27.8 | 18.6 |  |  |
| CUUUUGUGAGGAUAUUAGUAGUAAAUAAUUAAAAUUACUACUGAGAAGGCACAUGAGGAUCACCCAUGUUCCUC |  |  | 33.2 | 344 |
| UCCUUAAGUUAGGAUAUCGAUUGCUAUAGCAGAUGAGAAGGAGCCACAUGAGGAUCACCCAUGUCCUCACCUAU |  |  | 180 | 214 |
| ACCUCACACGUCAGGAUAUGCCUGCGGAUAUGCGGGUAGAAGGGACAUGAGGAUCACCCAUGUCUUUCGUGAUU |  |  | 15.8 | 21.1 |
| UAUAACCAAGGAUAUACAUGAGGAUCACCCAUGUAAUAUAGUAUAAUAUAUGUAAAAUGUAGAAGGUGGGAUGU |  |  | 32 | 34 |
| GACCGCGAGGAAGGAUAUGGAGCCUUAAAGGCUCCAGAAGGUCCAUAAAGGACAUGAGGAUCACCCAUGUGGUGAGAAGCGGUC | 1720 | 201 |  |  |
| GUCCUUUCUGAGGAUAUUAUCCUUUCCGAUUGAUAAGAAGGCAGUACAUGAGGAUCACCCAUGUGGGUUGUCUG |  |  | 29.8 | 38.3 |
| GUCAGCUCGUGAGGAUAUACAACACUGCUUCGGCAGUGUAUUAAGAUCACAUGAGGAUCACCCAUGUAGAAGGCACGAGCUGAA |  |  | 13.7 | 245 |
| UUUGGGUGAGGAUAUCAGUCUGGAUCAGACUAGAUCCUGACUGAGAAGGCACAUGAGGAUCACCCAUGUGAGUU |  |  | 294 | 320 |
| AUGCGGUCAGGAUAUGCAUGGCGGGACUUGCGUCGUGGCGUGGAGAAGGGACAUGAGGAUCACCCAUGUGGAGG |  |  | 108 | 87 |
| AAUUCUUGUGAAGGAUAUACGGCGGGUCGCGCAGUAGAAGGUCACAUGAGGAUCACCCAUGUCGACAAUGCGCAGUAUCGACAA |  |  | 72 | 164 |
| AAGCAGGUAAAUAAACUCAAUUACAUGAGGAUCACCCAUGUAUAGGAUAUCGUCAGGAAUACUGACGAGAAGGAUACAUCCUGC |  |  | 17.7 | 63.9 |
| AAUAUGUGAGGAUAUAUCCACCGCGUAGGCGCGCGGUGACAAUAGAAGGUACAUGAGGAUCACCCAUGUAGGGA |  |  | 51.5 | 31.5 |
| CCUCUACAUGAGGAUCACCCAUGUGAGGAUAUAUGCCCAUUACGCCAAGAGCGUGAUGAUAGAAGGCACAGGGU |  |  | 22 | 72.7 |
| UAGCCACAAGGAUAUACAUGAGGAUCACCCAUGUUUCCAGGAUGCCCUCUCAUGGGUUGUAGAAGGUGUCGGCG |  |  | 15.8 | 17.9 |
| UUCGGCGCAGGAUAUACAGUUCUGUGUUGAAUCGGCGCGGGACAUGAGGAUCACCCAUGUAGAAGGGUGUUGAA |  |  | 1160 | 578 |
| GAGAAGAAGUUAGGAUAUUGGAUAGGGACGGAAUAAGAAGGAGCACAUACAUGAGGAUCACCCAUGUUAGAAGAAGAGAUCCUC |  |  | 545 | 253 |
| GAAGCACAUGAGGAUCACCCAUGUAAGGAUAUACGUCUGGUCCGGCCGGACCAGUACCGUAGAAGGUACGUAAA |  |  | 19.1 | 23 |

| Sequence | apparent Kd [1] [nM] | apparent Kd [2] [nM] | apparent Kd [3] [nM] | apparent Kd [4] [nM] |
| --- | --- | --- | --- | --- |
| UUUCGUCUCGAGAAGGUCUAUCGACAUGAGGAUCACCCAUGUUGCCAUGGAAGGAUAUCGAAGGCAGCACGGGAAAUAGUCCGG | 78.3 | 14 |  |  |
| GGGCUCGGAGGAUAUACAAUUCUGGGCUGAAAGGCUCGGGUACAUGAGGAUCACCCAUGUAGAAGGUCGGGUCU |  |  | 15.9 | 15.9 |
| AUGAGUGUAAUGAUAGAGCCACUGCAGGAUAUCACAUGAGGAUCACCCAUGUGUCAGCCUCGGAGUGAGAAGGGCGGUUUCUUA |  |  | 5.65 | 9.7 |
| UUGAGGUGCAAGAAGGAUCACAUGAGGAUCACCCAUGUCAUGUGAAGUCUCGAGAUUUUAUAUGGAUAGGAUAUUGCACCGAAC | 263 | 41.2 |  |  |
| GCGAUUGCGUAGAAGGUACUAUAUAAUACACUGUAAGGAUAUACAUACAUGAGGAUCACCCAUGUAAAUGGAAUUUGCAAUCGC | 6.93 | 6.41 |  |  |
| UCGUAUACACAAGGAUAUCAAUGAUUUGUGGAUCCUACAUGAGGAUCACCCAUGUUUUUAUAUUGUGAGAAGGUGUAGUGUCUU | 507 | 684 |  |  |
| GUCGGAAACGACAAAAGUACCCGAGCAGAAGGGUGAAAACAUGAGGAUCACCCAUGUAAAUAAUCACAGGAUAUGCUCGGGUAC | 6.09 | 4.43 |  |  |
| AACUCAGCAGGAUAUACAUACAAAUCCAUCAUGCCGUUUGAACAUGAGGAUCACCCAUGUAGAAGGGCUCACAC |  |  | 28.7 | 51.5 |
| ACAUGAGGAUCACCCAUGUUAAAUUAGGAUAUUUGACUGCACAUGAGGUUCACCCAUGUUCUACCGAAGAAGGGAUAAAUAAUU | 49 | 50 |  |  |
| GAAGUAUCCAAUAACAUGAGGAUCACCCAUGUCAAAAGACGGGAGGAUAUUGAUCUGAAGAAGAUCAAGAAGGCCUGGUGCUAA | 19.2 | 11.1 |  |  |
| AAGUCGUGAGGAUAUACAUGGAUAUACAUUUAUGUGGACCUACAUGAGGAUCACCCAUGUAGAAGGCACGAAUA |  |  | 85.2 | 69.4 |
| CAUUAUUAUCGAGGAUAUCCUAUUGAAAUUCUGGGAGAAGGCGGACUCAACAUGAGGAUCACCCAUGUGGGACGGAUGCUAGGA |  |  | 18.5 | 15.4 |
| AGCAUGGUAGGAUAUACGGAGCAUUAGGGUUUGUUAUGUGGACAUGAGGAUCACCCAUGUAGAAGGGCCGUGCA |  |  | 38.6 | 60 |
| UCCUGACCGAGAGAUAGGAGUAGUAGAAGGCGACCGGUGCCAGAUGACAUGAGGAUCACCCAUGUCGAGGAUAUACUACAGAAU |  |  | 6.99 | 9.63 |
| GGUUGGCGAGGAUAUACAUGAGGAUCACCCAUGUGGUCCUGCGGUGGUAUCGCCCUUUGUAGAAGGCGCGGGUC |  |  | 112 | 117 |
| AUCUUUAAGGUAGGAUAUAGUAUGAUGGUUUAAUUAGAAGGAUCUCACAUGAGGAUCACCCAUGUAAUAGGAUUACCCAUGUAU |  |  | 54 | 43.6 |
| GUAUUUAGAUAAGGAUAUAAGUCUAUGACAUGAGGAUCACCCAUGUGUGUUUUAGAAGGUAUUUGGGUAAUAUUGUUACAGUAA | 29.6 | 21.3 |  |  |
| AAUAUUUAUUGAGGAUAUUCAUACACUGUAUACGGAGAAGGCAAACAAUCAUGAGGACAUGAGGAUCACCCAUGUUGUGACCAU | 19.8 | 14.3 |  |  |
